Assay results reported in PubChem BioAssay AID552 (SRMLSC, 2006).
The whole screen tested about 20,000 compounds, of which about 10 (0.05%) were called active. Cut-off read from the data, not from the text of the source: active = inhibition above about 40%; inactive = the rest. Shown is part of a subset that was picked to be rich in actives. Where a SMILES comes first, the peptide text is derived from it. [ ]: non-standard residue; d: D form. ξ: configuration not given here. ξV = CC(C)C(N)C(=O)O

experiment: growth inhibitors of wild type E. coli, primary screen, strain BW25113 wild type, absorbance readout (AID 552); details: OD600, at 10 µM, stronger effect = higher value;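 note: bacteria exposed to compound for 20 hours at 37 °C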
Summary of the method: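 Assay system: Bacterial strain in a whole-cell growth screen | Amount: Inoculum from a 1:1000 dilution of a 1.5 h subculture | Detection: Absorbance at 615 nm as a measure of bacterial growth | Timing: 20 h exposure, 37 °C | Buffer or medium: LB plus kanamycin 50 µg/mL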

inhibition, inactive:
O=C(CSc1nc2ccccc2o1)N1CCN(c2ccccc2)CC1 -25.4%
CC(C)n1c(NCc2c[nH]c3ccccc23)nc2ccccc21 18.1%
CCc1ccccc1NC(=O)CSc1nnc([C@@H](NC(=O)OC(C)(C)C)C(C)CC)o1 (some centres not stated) -15.5%
CCSc1nc2c(c(=O)[nH]1)C(c1cccnc1)C(C(=O)OC(C)C)=C(C)N2 (configuration not stated) -1.79%
COc1ccc(CC(NC(C)=O)C(=O)NC2CCN(C(=O)Nc3ccc(C#N)cc3)CC2)cc1OC (configuration not stated) -1.03%
CSc1ccc(S(=O)(=O)Nc2cccc(F)c2)cc1 -8.18%
CC(=O)Nc1ccc(S(=O)(=O)Nc2nc3n(n2)C(c2ccccc2)CC(=O)N3)cc1 (configuration not stated) -1.04%
CNC(=O)NCCN1CCCC1=O 7.98%
C/C(N)=C(\C#N)C(=O)NCCc1ccccn1 -3.41%
Cn1nnnc1SCC(=O)N1CCN(C(c2ccccc2)c2ccccc2)CC1 4.16%
CC(=O)NC(C(=O)NCC(N)=O)C(C)C (configuration not stated) (Ac-[ξV]-Gly-NH2) 7.41%
COCCn1c(-c2ccc(OC)c(OC)c2)nc2ccccc21 -1.61%
CC1(C)C(=O)Nc2ccccc2N1C(=O)COC(=O)Cn1cnc2ccccc2c1=O -1.7%
CCOC(=O)c1ccc(NC(=O)CSc2nnc(COc3ccccc3OC)n2C)cc1 -14.8%
CC(C)C[C@H](NC(=O)[C@@H]1O[C@H]1C(=O)O)C(=O)NCCCCN=C(N)N -3.4%
O=C(Nc1cccnc1)c1ccc2c(c1)OCO2 6.74%
O=C(CCN1C(=O)c2ccccc2C1=O)NCCN1CCOCC1 0.59%
CC(C)COC(=O)C1C2C=CC3(CN(C(C)c4ccc(Br)cc4)C(=O)C13)O2 (configuration not stated) 15.3%
CCOC(=O)COc1ccc(Cl)cc1C1NC(=O)NC(C)=C1C(C)=O (configuration not stated) -10.9%
CCCOc1ccccc1-c1nc(SCCC(=O)O)n[nH]1 -18.4%
CC(c1nnc(SCC(=O)Nc2sccc2C#N)n1-c1ccc(Cl)cc1)N(C)C (configuration not stated) -3.98%
COc1ccc(NC(=O)CCNC(=O)Cn2ccc3ccccc3c2=O)c(OC)c1 -0.805%
COc1ccc(S(=O)(=O)N2CCCC2)c(C)c1C -7.21%
CC1CCc2c(sc3c2C2=NS(=O)(=O)CCN2C=N3)C1 (configuration not stated) 6%
CCOC(=O)Cc1csc(NC(=O)CN(C)S(=O)(=O)c2ccc3c(c2)CCC(=O)N3)n1 3.09%
CC(=NCc1ccc2c(c1)OCO2)C1=C(O)c2ccccc2C1=O 5.88%
CS(=O)(=O)N(Cc1nc2sc3c(c2c(=O)[nH]1)CCCC3)C1CCCCC1 9.07%
O=C(OCc1ccccc1F)c1ccc2c(c1)OCCO2 6.06%
CCOc1ccc(Cn2nnc(C(=O)Nc3ccc(OC)cc3OC)c2N)cc1 1.62%
COc1ccc(CC(=O)Nc2c3c(nn2-c2cccc(Cl)c2)CS(=O)C3)cc1 (configuration not stated) 13.4%
COc1ccc(OC)c(S(=O)(=O)Nc2ccccc2F)c1 -13.8%
CC(=O)NC1CC2CCCC(C1)N2CC(=O)Nc1ccccc1 (configuration not stated) 6.86%
CCOC(=O)N1CCN(CC(=O)c2c(C)[nH]c3ccccc23)CC1 8.75%
O=C(NCCc1ccccn1)c1ccc(COc2ccccc2)o1 15%
Cc1cc(C(=O)Nc2c(C)n(C)n(-c3ccccc3)c2=O)cs1 -12.7%
Cn1c(=O)n(C)c2cc(C(=O)Nc3ccc4c(c3)OCO4)ccc21 -11.7%
Cc1noc(C)c1C(=O)Nc1ccccn1 -22.1%
CC(C)Cc1ccc(S(=O)(=O)N2CCN(C(=O)c3ccco3)CC2)cc1 -19.7%
COC(=O)C1=C(C)Nc2ncnn2C1c1ccco1 (configuration not stated) -13.1%
O=C(CS(=O)(=O)c1cn(Cc2ccc(Cl)cc2)c2ccccc12)N1CCOCC1 -0.05%
O=C(O)C1CC=C(Cl)CC1C(=O)NCc1ccccc1 (configuration not stated) -2.5%
CN1C(C)(C)CC(NC(=O)CCC(=O)NC2CC(C)(C)N(C)C(C)(C)C2)CC1(C)C -21%
O=c1ccc2cc(S(=O)(=O)N3CCN(c4ccccc4)CC3)ccc2o1 -12.1%
CC(C)c1ccc(N2CC(C(=O)Nc3nccs3)CC2=O)cc1 (configuration not stated) 2.9%
COc1cc(C2C(C#N)=C(C)NC3=C2C(=O)CC(C)(C)C3)ccc1O (configuration not stated) 5.23%
Cc1ccc(SCCN2C(=O)NC(C)(C)C2=O)cc1 4.35%
COC(=O)CN(c1nc(C)c(Cl)c(OC)n1)S(=O)(=O)c1ccc(C)cc1 -1.76%
CCCCSc1nnc(-c2ccc(NC(=O)CC)cc2)n1C -21.9%
CCOC(=O)c1c(N)c(C#N)nn1-c1ccccc1C(=O)OC -8.34%
Cn1c(=O)c2c(ncn2CC(=O)N2CCN(c3ccccc3)CC2)n(C)c1=O 0.27%
CCCn1c(C(O)c2cc(OC)ccc2OC)nc2ccccc21 (configuration not stated) -24.6%
CC(C)(C)C(=O)CCN1C(=O)C2(OCCO2)c2ccccc21 11.1%
Cc1ccc(S(=O)(=O)NCc2nc3ccccc3c(=O)n2N)cc1 -21.5%
CC1CCCC(N2CCN(C(=O)c3ccc(F)cc3)CC2)C1 (configuration not stated) 8.12%
COc1ccc(OC)c(C(=O)c2ccc(C(=O)O)cc2)c1 -4.3%
CCOC(=O)c1cc(NC(=O)SCC(=O)O)c(C)nc1C -3.26%
CC1(C)CC(=O)C=C(NCc2ccncc2)C1 -1.29%
CCOC(=O)CC1C(=O)NCCN1C(=O)COc1ccc(Br)cc1C (configuration not stated) -24.8%
CCOC(=O)N1CCC(O)(c2cc(C)c(C)cc2C)CC1 2.31%
Cc1nn(CC(=O)Nc2ccc3c(c2)nc(CN2CCCCC2)n3C)c(=O)c2ccccc12 2.04%
O=C(c1cccnc1NCc1ccccc1)N1CCOCC1 4.48%
COc1ccccc1-c1nc(C(F)(F)F)c(OC)o1 -5.84%
CCc1ccc(CCC(=O)Nc2ccc(S(N)(=O)=O)cc2)o1 -21.2%
COCCCNC(=O)CSc1nc2ccc(N3CCOCC3)cc2c(=O)n1CCc1ccccc1 1.57%
CCCCN(CC)CCCNC(=O)CS(=O)(=O)Cc1nc(-c2cccc(OC)c2)oc1C 4.26%
CC1=C(C(=O)Nc2ccccc2)C(c2cccs2)C(C#N)=C(SCC#N)N1 (configuration not stated) 7.71%
COC(=O)c1cc(C(=O)OC)cc(N2C(=O)CC(N3CCN(c4ccccc4)CC3)C2=O)c1 (configuration not stated) -20%
Cc1ccc(-c2noc(CSc3nnc(-c4ccccc4)n3C)n2)cc1 13.8%
CCc1nnc(NC(=O)C2CCCN2S(=O)(=O)c2ccccc2)s1 (configuration not stated) -21%
Cc1nc(C)c(C(=O)Nc2ccc(C)c(F)c2)o1 -3.6%
Cc1cc(C)c2c(n1)nn1c(N3CCN(c4cccc(Cl)c4)CC3)cc(C)nc21 -4.02%
COc1ccccc1N1CCN(C(=O)c2cc(-c3ccc(Cl)c(Cl)c3)on2)CC1 -2.37%
O=C(COc1ccc(F)cc1)N(CC1=CCS(=O)(=O)C1)c1ccccc1 -20.6%
O=C1CSC(c2cccc(F)c2)N1c1ccccc1F (configuration not stated) 6.64%
CC(=O)NCCc1ccc(S(=O)(=O)N(C)C2CCS(=O)(=O)C2)cc1 (configuration not stated) -15.7%
CC1Cn2c(nnc2-c2cccs2)S1 (configuration not stated) -19.2%
CCN(CC)S(=O)(=O)c1ccc(NC(=O)CN(c2cccc(F)c2)S(C)(=O)=O)cc1 -6.94%
Cc1cc(NC(=O)CN2CCC(O)(c3cccc(F)c3)CC2)no1 -0.42%
COC(=O)C(C)N(C#N)c1nc(C)nc(C)n1 (configuration not stated) -24.9%
COCCn1c(C)cc(C(=O)CSc2ncnc3sc4c(c23)CCC4)c1C 2.06%
Cc1cc(C)nc(NC2=NCC(=O)N2c2ccc(Cl)cc2)n1 1.06%
O=C(OCC(O)C(O)COC(=O)c1ccccc1)c1ccccc1 (configuration not stated) -18.9%
Cc1ccc(C(=O)NCC2CCCO2)o1 (configuration not stated) -6.23%
C=CCNC(=O)CSc1nc2sc(C)c(C)c2c(=O)[nH]1 -0.815%
Cc1onc(-c2ccccc2)c1C(=O)N1CCOCC1 16.2%
O=C(c1ccccc1-c1ccccc1)N1CCOCC1 -14.8%
COc1ccccc1C(=O)n1nc(-c2ccccc2)nc1N -5.43%
O=C(Cn1nnc(-c2ccc(CN3CCOCC3)cc2)n1)NC1CCCCC1 -1.75%
COc1cc(-c2nc(S(=O)(=O)c3ccc(Cl)cc3)c(N(C)C)o2)cc(OC)c1OC -0.36%
Cc1ccc(C(=O)N2CCCCCC2)cc1Br -8.59%
O=C(C1CCCO1)N(Cc1ccccc1)c1ccccc1 (configuration not stated) -16.8%
O=C(CCOc1ccccc1)NCc1ccccc1 14.8%
Cc1cc(C)c(C#N)c(SCc2[nH]nc3c2C(c2ccccc2)C(C#N)=C(N)O3)n1 (configuration not stated) -3.73%
Cc1cc(C)cc(N(C(C)C(=O)Nc2c(C)n(C)n(-c3ccccc3)c2=O)S(C)(=O)=O)c1 (configuration not stated) -10.4%
COc1c(C(=O)N2CCCC2)ccc2ccccc12 -8.42%
CCc1cc(Br)ccc1NC(=O)C1CCCO1 (configuration not stated) -16.5%
CCOC(=O)c1cnc2sccn2c1=O -15.3%
CCOC(=O)c1c(C)oc2ccc(OCC(=O)N(CC)CC)cc12 -3.67%
CSc1cccc(NC(=O)CSc2ccccc2)c1 -12.8%
CCN1CCN(C(=O)CN(C)S(=O)(=O)c2ccc(OC)cc2)CC1 -16.9%
CCOC(=O)c1c(C)nc(-c2ccccc2)nc1NC(=O)C(C)C -20.2%
Cc1noc(C)c1C(=O)NC(C)c1ccc2c(c1)OCO2 (configuration not stated) -22.5%
